How the values were obtained:
[1] = molecular target: Cholinesterase (Equus caballus, UniProt P81908); assay: Inhibition of equine serum BuChE using S-butyrylthiocholine iodide as susbtrate preincubated for 6 mins followed by substrate addition measured up to 3 mins by Ellman's method
[2] = molecular target: T1, Amine oxidase [flavin-containing] A (Homo sapiens, UniProt P21397); assay: Inhibition of recombinant human MAO-A expressed in baculovirus infected BTI insect cells at 12.5 uM using kynuramine as substrate measured after 30 mins by fluorescence based assay relative to control; conditions: 0.5 h
T1 sequence (P21397 whole entry): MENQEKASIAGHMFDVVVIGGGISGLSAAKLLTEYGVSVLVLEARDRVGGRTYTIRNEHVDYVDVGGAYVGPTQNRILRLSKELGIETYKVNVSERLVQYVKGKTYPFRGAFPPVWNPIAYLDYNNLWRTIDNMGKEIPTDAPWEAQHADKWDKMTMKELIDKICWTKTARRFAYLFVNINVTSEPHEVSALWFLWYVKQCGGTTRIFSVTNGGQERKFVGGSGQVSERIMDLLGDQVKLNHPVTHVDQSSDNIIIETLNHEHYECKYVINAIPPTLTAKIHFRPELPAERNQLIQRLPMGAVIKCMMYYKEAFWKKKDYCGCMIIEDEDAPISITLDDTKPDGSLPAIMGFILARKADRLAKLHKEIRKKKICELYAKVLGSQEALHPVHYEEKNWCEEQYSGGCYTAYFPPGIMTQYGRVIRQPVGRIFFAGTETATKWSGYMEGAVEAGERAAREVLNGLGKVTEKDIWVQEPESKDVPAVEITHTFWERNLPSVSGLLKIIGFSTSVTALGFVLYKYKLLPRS

[3] = Antioxidant activity assessed as trolox equivalents of AAPH radical scavenging activity preincubated for 15 mins followed by AAPH addition and measured every minute for 90 mins by ORAC-FL assay; type: functional
[4] = molecular target: Acetylcholinesterase (AChE) (Electrophorus electricus, UniProt O42275); assay: Inhibition of electric eel AChE at 25 uM using acetylthiocholine iodide as substrate incubated for 15 mins by Ellman's method relative to control; conditions: electric eel acetylcholinesterase (isolated enzyme), probe acetylthiocholine iodide
[5] = molecular target: T2, Amine oxidase [flavin-containing] B (Homo sapiens, UniProt P27338); assay: biochemical; type: cell-based
T2 sequence (P27338 whole entry): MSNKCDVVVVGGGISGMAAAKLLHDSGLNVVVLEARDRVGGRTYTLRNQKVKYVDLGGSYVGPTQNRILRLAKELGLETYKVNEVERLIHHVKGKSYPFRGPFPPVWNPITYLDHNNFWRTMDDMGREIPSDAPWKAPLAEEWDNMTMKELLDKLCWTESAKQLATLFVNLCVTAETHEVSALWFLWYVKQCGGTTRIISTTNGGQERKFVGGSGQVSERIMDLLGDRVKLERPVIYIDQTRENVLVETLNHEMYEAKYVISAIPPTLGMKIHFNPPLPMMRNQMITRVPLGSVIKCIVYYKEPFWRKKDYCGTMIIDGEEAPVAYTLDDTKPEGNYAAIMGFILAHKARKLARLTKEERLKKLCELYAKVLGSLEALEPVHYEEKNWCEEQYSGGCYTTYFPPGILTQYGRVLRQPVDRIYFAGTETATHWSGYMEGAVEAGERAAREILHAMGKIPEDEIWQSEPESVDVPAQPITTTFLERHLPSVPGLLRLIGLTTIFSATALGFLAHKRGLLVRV

[6] = molecular target: Cholinesterase (Equus caballus) (UniProt P81908); assay: Reversible inhibition of equine serum BuChE assessed as enzyme activity at IC50 using butyrylthiocholine iodide as substrate by Ellman's method relative to control; set-up: scale not given: the % may be the effect or the level left
[7] = molecular target: Cholinesterase (Equus caballus) (UniProt P81908); assay: Reversible inhibition of equine serum BuChE assessed as enzyme activity at 0.1 times IC50 using butyrylthiocholine iodide as substrate by Ellman's method relative to control; set-up: scale not given: the % may be the effect or the level left
Procedure, shortened: (§1)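 Reversibility tested by recovery of equine serum BuChE activity after dilution of inhibitor, with activity monitored over time up to 240 min by the Ellman method (DTNB read at 412 nm). Activity expressed relative to untreated control. Three independent experiments.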

[8] = tested on: Mus musculus; assay: Effect on total arm entries in Kunming mouse model of scopolamine-induced cognitive impairment in at 6 mg/kg, ig pretreated for 30 min followed by scopolamine challenge and measured after 30 mins by Y-maze test; type: ADME, organism-based; conditions: in vivo, po, 0.5 h
[9] = tested on: Mus musculus; assay: Reversal of scopolamine-induced memory cognitive memory impairment in Kunming mouse assessed as change in spontaneous alteration behavior at 6 mg/kg, ig pretreated for 30 mins followed by scopolamine challenge and after 30 mins by Y-maze test (reference value: 45.6%); type: functional
[10] = molecular target: Cholinesterase (Equus caballus) (UniProt P81908); assay: Reversible inhibition of equine serum BuChE assessed as enzyme activity at 0.1 times IC50 using butyrylthiocholine iodide as substrate measured at 120 mins by Ellman's method relative to control; set-up: scale not given: the % may be the effect or the level left; procedure, shortened: as §1
[11] = molecular target: Amyloid-beta precursor protein (Homo sapiens) (UniProt P05067); assay: Inhibition of self-induced amyloid beta (1 to 42) (unknown origin) aggregation at 25 uM after 24 hrs by thioflavin-T based fluorescence assay relative to control
[12] = molecular target: Cholinesterase (Equus caballus) (UniProt P81908); assay: Inhibition of equine serum BuChE at 25 uM using S-butyrylthiocholine iodide as susbtrate preincubated for 6 mins followed by substrate addition measured up to 3 mins by Ellman's method

Sequence of Acetylcholinesterase (AChE) (O42275 whole entry): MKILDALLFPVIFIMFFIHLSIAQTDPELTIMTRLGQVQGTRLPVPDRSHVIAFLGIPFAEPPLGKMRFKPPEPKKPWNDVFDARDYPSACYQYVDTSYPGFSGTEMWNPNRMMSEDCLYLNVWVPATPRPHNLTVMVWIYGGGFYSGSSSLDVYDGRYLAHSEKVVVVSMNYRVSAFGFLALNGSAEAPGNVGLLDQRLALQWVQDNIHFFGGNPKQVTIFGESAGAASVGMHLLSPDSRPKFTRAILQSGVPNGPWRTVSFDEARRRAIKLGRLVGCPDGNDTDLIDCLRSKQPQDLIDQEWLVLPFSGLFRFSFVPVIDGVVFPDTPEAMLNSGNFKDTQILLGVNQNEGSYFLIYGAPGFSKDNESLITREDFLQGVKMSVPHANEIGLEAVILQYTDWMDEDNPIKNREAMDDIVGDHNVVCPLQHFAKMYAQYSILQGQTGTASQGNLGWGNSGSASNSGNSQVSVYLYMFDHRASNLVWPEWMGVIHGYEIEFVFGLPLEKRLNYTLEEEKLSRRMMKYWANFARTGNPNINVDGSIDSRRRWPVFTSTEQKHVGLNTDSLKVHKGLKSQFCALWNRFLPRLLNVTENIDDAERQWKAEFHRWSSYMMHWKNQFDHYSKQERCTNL
Sequence of Amyloid-beta precursor protein (Homo sapiens) (P05067 whole entry): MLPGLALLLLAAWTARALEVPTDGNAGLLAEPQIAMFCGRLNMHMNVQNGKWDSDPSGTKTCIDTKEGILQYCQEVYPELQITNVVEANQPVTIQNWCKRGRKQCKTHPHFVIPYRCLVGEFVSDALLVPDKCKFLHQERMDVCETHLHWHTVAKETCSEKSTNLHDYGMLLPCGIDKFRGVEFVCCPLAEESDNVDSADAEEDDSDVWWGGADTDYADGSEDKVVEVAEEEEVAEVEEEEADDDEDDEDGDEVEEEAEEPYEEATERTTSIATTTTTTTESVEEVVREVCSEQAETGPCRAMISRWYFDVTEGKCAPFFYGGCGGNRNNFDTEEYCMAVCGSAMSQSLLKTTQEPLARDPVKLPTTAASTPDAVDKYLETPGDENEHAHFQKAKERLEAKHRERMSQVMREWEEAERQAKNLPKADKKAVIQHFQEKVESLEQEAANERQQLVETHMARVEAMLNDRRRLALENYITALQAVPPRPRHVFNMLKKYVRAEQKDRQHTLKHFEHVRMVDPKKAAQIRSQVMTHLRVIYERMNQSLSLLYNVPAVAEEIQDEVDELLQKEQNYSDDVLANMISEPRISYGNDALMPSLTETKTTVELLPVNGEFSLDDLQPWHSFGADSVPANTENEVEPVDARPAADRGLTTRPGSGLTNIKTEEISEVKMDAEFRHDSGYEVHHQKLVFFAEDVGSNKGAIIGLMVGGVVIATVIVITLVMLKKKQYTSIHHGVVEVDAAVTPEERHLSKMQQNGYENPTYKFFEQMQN
Sequence of Cholinesterase (P81908 whole entry): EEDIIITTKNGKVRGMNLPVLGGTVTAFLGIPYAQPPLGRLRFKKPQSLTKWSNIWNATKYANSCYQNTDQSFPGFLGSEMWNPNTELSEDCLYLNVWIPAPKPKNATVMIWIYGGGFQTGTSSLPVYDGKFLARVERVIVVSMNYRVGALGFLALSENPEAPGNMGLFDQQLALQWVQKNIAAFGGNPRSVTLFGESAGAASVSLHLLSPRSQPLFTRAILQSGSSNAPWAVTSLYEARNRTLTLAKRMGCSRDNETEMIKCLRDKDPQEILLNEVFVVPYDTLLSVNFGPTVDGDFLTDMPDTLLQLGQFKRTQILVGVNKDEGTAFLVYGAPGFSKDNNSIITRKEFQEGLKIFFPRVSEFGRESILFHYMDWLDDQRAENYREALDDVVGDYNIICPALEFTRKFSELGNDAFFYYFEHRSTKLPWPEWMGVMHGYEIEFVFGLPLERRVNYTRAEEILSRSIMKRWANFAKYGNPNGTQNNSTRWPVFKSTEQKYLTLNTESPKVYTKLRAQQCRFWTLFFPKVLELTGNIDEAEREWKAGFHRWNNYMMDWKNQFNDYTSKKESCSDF
Sequence of Cholinesterase (Equus caballus) (P81908 whole entry): as above

Work on `CCN(CC)C(=O)Oc1cccc(/C=C/C(=O)c2ccccc2O)c1` yielded an IC50 [1] of 4.8 µM, an inhibition at 12.5 µM [2] of 38.1% and an Activity [3] of 1.3 µMequiv/µM. The inhibition at 0.25 h, 25 µM [4] was 16.9% and the IC50 [5] was 1.8 µM.

For `CCN(C)C(=O)Oc1cccc([C@H](C)N(C)C)c1` [RIVASTIGMINE], the Activity [6] was 49.8%, the Activity [7] was 46.9% and the Activity [8] was “Non-Toxic”. The Activity [9] was 65.3% and the Activity [10] was 71.6%.

`CON(C)C(=O)Oc1cccc(/C=C/C(=O)c2ccccc2OC(=O)N(C)OC)c1` gave an inhibition [11] of 49.9%, an IC50 [1] of 1.5 µM and an inhibition at 12.5 µM [2] of 10.3%. For the same compound, the Activity [3] was 0.32 µMequiv/µM, the inhibition at 0.25 h, 25 µM [4] was 45.4% and the IC50 [5] was 4.6 µM.

Compound `O=C(/C=C/c1cccc(O)c1)c1ccccc1O` has an inhibition [11] of 70.6%, an inhibition at 12.5 µM [2] of 28.1% and an inhibition [12] of 28.9%. For the same compound, the Activity [3] was 2.6 µMequiv/µM, the inhibition at 0.25 h, 25 µM [4] was 23.3% and the IC50 [5] was 1.1 µM.

In the case of `CON(C)C(=O)Oc1cccc(/C=C/C(=O)c2ccccc2O)c1`, the inhibition [11] is reported as 61.4%, the IC50 [1] is reported as 3.2 µM and the inhibition at 12.5 µM [2] is reported as 33.8%. The Activity [3] was 1.2 µMequiv/µM, the inhibition at 0.25 h, 25 µM [4] was 30.4% and the IC50 [5] was 2.6 µM.

`O=C(/C=C/c1cccc(OC(=O)N(c2ccccc2)c2ccccc2)c1)c1ccccc1OC(=O)N(c1ccccc1)c1ccccc1` showed an IC50 [1] of 42.6 µM, an inhibition at 12.5 µM [2] of 18.2% and an Activity [3] of 0.33 µMequiv/µM. It also gave an inhibition at 0.25 h, 25 µM [4] of 27.1% and an IC50 [5] of 6.3 µM.

`CCN(CC)C(=O)Oc1cccc(/C=C/C(=O)c2ccccc2OC(=O)N(CC)CC)c1` gave an inhibition [11] of 51.5%, an IC50 [1] of 3.1 µM and an inhibition at 12.5 µM [2] of 21.1%. The Activity [3] was 0.31 µMequiv/µM, the inhibition at 0.25 h, 25 µM [4] was 21.9% and the IC50 [5] was 3.3 µM.

Source: ChEMBL document CHEMBL4364279, “Design, synthesis, in-silico and biological evaluation of novel chalcone-O-carbamate derivatives as multifunctional agents for the treatment of Alzheimer's disease” (Eur J Med Chem, 2019)
